Compound activity as filed in PubChem.
Rows were chosen to be rich in hits. Some 2.3% of all compounds tested hit in one or more screens of this group.
CFTR F508del cor: correctors of CFTR F508del function in bronchial epithelial cells. CFBE cells, YFP halide quenching; stimulated with forskolin plus potentiator P3; % fluorescence drop versus neutral controls. activity (quench increase), % at 7.58 µM. actives 0.36% (n = 350,000);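 active = mean added fluorescence quench of at least 8% versus neutral control, with both replicates also reaching 8%; inconclusive = only one of the mean or replicate conditions met; inactive = mean below 8% and not both replicates reaching 8%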;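 also: cells transiently co-express mutant CFTR-F508del with the halide-sensitive YFP; corrector assay measuring rescue of mutant channel to the surface after 24 h compound exposure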
PAX8 reporter: inhibitors of PAX8 transcriptional activity in RMG-I cells | inhibition, % at 12.6 µM | RMG-I TPO-luciferase reporter, SteadyGlo, 24 h | actives 1.2% (n = 360,000);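 active = mean replicate inhibition at least 60% with every replicate also reaching 60%; inconclusive = only one of the two criteria is met; inactive = mean below 60% and not all replicates reaching 60%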;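 also: luciferase light reporting Pax8 driven TPO promoter activity; plate controls were median of neutral control wells for no effect and mitoxantrone controls for full effect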
PGC1a acetyl inh: modulators of PGC1a acetylation. U2OS PGC1a acetylation, AlphaScreen anti-acetyl-lysine; with virally co-expressed GCN5 acetyltransferase. inhibition, % at 15.6 µM. actives 0.17% (n = 350,000);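 active = every replicate shows inhibition of at least 40%; inconclusive = mean inhibition at least 40% but some replicate below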;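 also: 0% = neutral control wells and 100% = positive control wells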
FN deposition inh: fibronectin deposition inhibition | AH1F fibroblasts, Alexa488-fibronectin deposition fluorescence, overnight | inhibition, % at 12.6 µM | AID 743247 | actives 0.086% (n = 350,000);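 active = mean inhibition across replicates of 30% or more, regardless of how many single replicates reach that level; inconclusive = mean under 30% yet at least half of replicates reach 30%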;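 also: positive control wells lacked labelled fibronectin entirely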
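Material: AH1F fibroblasts assembling fluorescent fibronectin matrix; amount: 10000 AH1F cells/well; medium: DMEM, 2% serum; reagent: Alexa488-fibronectin, 24 nM final in well; dosing: single compound dose, delivered by pin transfer; incubation: 1 h adhesion, overnight exposure; detection: fluorescence after three HBSS washes, excitation 485 nm, emission 525 nm; measure: fibronectin deposition inhibition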
EWS-Fli inh: EWS/Fli transcriptional activity inhibition | A673 NR0B1-luciferase reporter, viability-normalised | inhibition, % at 12.6 µM | actives 0.67% (n = 350,000) | AID 651661;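 active = mean inhibition of at least 50% after viability correction, with every replicate also passing that limit; inconclusive = mean reaches 50% but only one of two replicates passes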;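 also: firefly luciferase signal divided by Alamar Blue viability fluorescence both relative to DMSO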
Env fusion inh: inhibitors of HIV Env-mediated cell fusion. inhibition, % at 12.3 µM. HeLa-JRFL Env/CEM21 cell fusion, luciferase. actives 1.1% (n = 360,000);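 active = mean replicate inhibition score of at least 50 and every replicate individually at or above 50; inconclusive = only one of the two criteria met; inactive = mean below 50 and not all replicates reaching 50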;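 also: 0% = plate neutral controls and 100% = maraviroc near 300 nM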
The depositor's hits bear a star; ? = inconclusive; . = not tested or not shown; ! = not confirmed by another sample; [ ] = another dose, or the depositor's remark.

SMILES	CFTR F508del cor	PAX8 reporter	PGC1a acetyl inh	FN deposition inh	EWS-Fli inh	Env fusion inh
C[C@@H]1CN([C@@H](C)CO)S(=O)(=O)c2ccc(C#CC(C)(C)O)cc2O[C@@H]1CN(C)Cc1ccc(-c2ccccc2)cc1	2	.	-22	6	30	36[16.7 µM]
O=C(O)c1ccc(N=Nc2c(O)[nH]c3ccccc23)cc1	-3	51	49*	-5	34	-25
CC(C)N(CC(=O)Nc1ccc(Cl)cc1C(F)(F)F)C(=O)CCl	0	92*	.	-3	34	35
Cc1cc(Cl)cc(C)c1OCCn1ccnc1	13*	2	9	9	-25	-16
COc1ccc(NC(=O)N(C)C[C@@H]2OCCCC[C@H](C)Oc3ccc(NC(=O)Nc4ccc(C(F)(F)F)cc4)cc3C(=O)N([C@@H](C)CO)C[C@H]2C)cc1	-2	5	0	.	-1	33[16.7 µM]
CN(C[C@H]1N[C@@H](CO)[C@@H]1c1ccccc1)C(=O)c1ccccn1	-5	-19	-8	-1	6	.
CCC(=O)N1C[C@@H](C)[C@@H](OC)CN(C)C(=O)c2ccc(NC(=O)C3CC3)cc2OC[C@H]1C	0	-3	0	-6	-4	.
O=S(=O)(Nc1cc(Sc2cccc3cccnc23)c(O)c2ccccc12)c1ccc(F)cc1	.	102*	.	4	12	35
Cc1cccc(-c2ccc(C3[C@@H]4CN(C(=O)Nc5ccc(F)cc5)C[C@H]3N4)cc2)c1 (stereo partly specified)	-4	95*!	0	-3	-6	.
CC(C)N1CCc2c(sc(NC(=O)C3CCCCC3)c2C(N)=O)C1	1	9	44*	-2	-11	9
CO[C@H]1CN(C)C(=O)c2cc(NS(=O)(=O)CC(F)(F)F)ccc2OC[C@H](C)N(Cc2ccccn2)C[C@H]1C	1	9	-15	-11	-4	.
Cc1cc(C)cc(OCC(=O)OCC(=O)Nc2cc(S(=O)(=O)N3CCOCC3)ccc2Cl)c1	2	-4	-17	3	-1	-13
CCC(=O)N[C@@H]1C=C[C@@H](CC(=O)NCCN2CCCCC2)O[C@@H]1CO	4	-2	20	11	5	12[16.7 µM]
Cc1ccccc1-c1ccc([C@H]2[C@@H](CO)N3CCCCN(C(=O)Nc4cccc(F)c4)C[C@@H]23)cc1	-1	23	24	.	11	.
Cc1cc(Nc2cccc(C(F)(F)F)c2)cc(=O)n1-c1cccc(C(F)(F)F)c1	-2	15	.	-4	26	67*
Cc1ccccc1N1CCN(C(=O)c2ccc(Oc3ccc(C(F)(F)F)cn3)cc2)CC1	.	.	12	2	.	68*
COc1ccccc1C#Cc1ccc2c(c1)O[C@@H](CN(C)Cc1ccncc1)[C@@H](C)CN([C@@H](C)CO)S2(=O)=O	3	32	-6	.	20	46*[16.7 µM]
CO[C@@H]1CN(C)C(=O)c2cc(NC(=O)C3CC3)ccc2OC[C@H](C)N(C(C)=O)C[C@H]1C	-1	-3	7	-4	-4	.
C[C@@H]1CCCCO[C@@H](CN(C)Cc2ccc3c(c2)OCO3)[C@H](C)CN([C@@H](C)CO)C(=O)c2cc(NC(=O)NC3CCCCC3)ccc2O1	1	-14	0	.	-3	-7[16.7 µM]
O=C(Nc1ccc(F)cc1)N1C[C@@H]2N[C@H](C1)C2c1ccc(-c2ccccc2F)cc1 (stereo partly specified)	-7	108*!	-5	3	-4	.
CCc1nc2ccc(C(=O)NCCOc3ccc(OC)cc3)cn2c1N(CC)Cc1cccc(Br)c1	2	16	.	2	19	28
C[C@H](CO)N1C[C@H](C)[C@H](CN(C)S(=O)(=O)c2ccccc2)Oc2ccc(NC(=O)Cc3ccccc3)cc2CC1=O	1	7	0	.	0	92*[16.7 µM]
CC(C)(C)N1C(=O)[C@H]2[C@@H](c3ccc(Br)cc3)N3C(=O)N(c4cccc(F)c4)C(=O)[C@@]3(Cc3ccccc3)[C@H]2C1=O	-2	31	.	-12	-1	?
O=C(NC[C@H]1CC[C@@H]2[C@@H](CN2Cc2cc(-c3ccccc3)on2)O1)c1ccc2c(c1)OCO2	1	-29	-5	.	1	-57[16.7 µM]
CC(Cl)C(=O)N1c2ccccc2CCc2ccccc21 (stereo unspecified)	-2	17	-15	5	14	10
SMILES	CFTR F508del cor	PAX8 reporter	PGC1a acetyl inh	FN deposition inh	EWS-Fli inh	Env fusion inh
N#C/C(=N\Nc1ccc(Cl)cc1)C(=O)c1ccccc1	.	-10	-5	8	.	78*
NC(=S)N=Nc1c(O)n(Cc2ccccc2)c2ccccc12	.	35	1	-1	38	-94
Cc1ccc(S(=O)(=O)N2CCCOC2CNC(=O)C(=O)NCCC2=CCCCC2)cc1 (stereo unspecified)	.	17	.	8	.	60*
Cc1ccc(-c2[nH]c3ccccc3c2SCCNC(=O)c2ccc(S(=O)(=O)N3CCOCC3)cc2)cc1	4	62*	.	9	33	41
O=C(C[C@@H]1C[C@@H]2c3cc(NC(=O)CC4CC4)ccc3O[C@@H]2[C@@H](CO)O1)NCc1cccnc1	-3	.	-6	6	-4	.
COc1ccc2c(c1OC)C(=O)OC2	-3	.	-7	.	-4	.
COc1ccc(CN(C)C[C@H]2OCCCC[C@@H](C)Oc3ccc(NC(=O)Nc4cccc5ccccc45)cc3C(=O)N([C@H](C)CO)C[C@H]2C)cc1	-3	22	-4	.	72*	-12[16.7 µM]
CCCNC(=O)N1CC2(CN(S(=O)(=O)c3ccccc3)C2)c2c(n(C)c3cc(OC)ccc23)[C@H]1CO	5	.	.	.	25	-15[16.7 µM]
CC(CCc1ccccc1)NC(=O)c1ccc(C(=O)NC(C)CCc2ccccc2)cc1 (stereo unspecified)	.	81*	5	12	.	33
C[C@H]1CN([C@@H](C)CO)C(=O)c2c(c3ccccc3n2C)-c2ccccc2CO[C@H]1CN(C)C(=O)Cc1ccccc1	-1	11	-22	2	2	57*[16.7 µM]
CCN(CC(O)CON=C1c2ccccc2-c2ccccc21)S(=O)(=O)c1ccc(C)cc1 (stereo unspecified)	.	22	.	1	.	79*
O=C(C[C@H]1CC[C@H]2[C@@H](COC[C@H](O)CN2Cc2cccc(F)c2)O1)NCc1cccc(F)c1	-1	12	-1	0	-2	.
O=C(C[C@@H]1CC[C@H]2[C@@H](COC[C@@H](O)CN2Cc2ccc(Oc3ccccc3)cc2)O1)N1CCc2ccccc2C1	2	80*	-17	.	44	21[16.7 µM]
C[C@@H]1CN([C@H](C)CO)S(=O)(=O)c2ccc(C#Cc3ccccc3F)cc2O[C@H]1CN(C)C(=O)Cc1cccnc1	10*	.	3	9	11	21[16.7 µM]
COc1cccc(C(=O)N/N=C(/c2ccccc2)c2ccccn2)c1	.	65*	2	3	.	23
CC(=O)N(C)c1ccc(OCC(O)Cn2c3ccc(Cl)cc3c3cc(Cl)ccc32)cc1 (stereo unspecified)	.	48	-21	12	.	130*
CCCC(=O)Nc1ccc2c(c1)OC[C@@H](C)N(C(=O)CN(C)C)C[C@H](C)[C@@H](OC)CN(C)C2=O	-1	-3	5	-14	0	59*[16.7 µM]
CNC[C@H]1Oc2ncc(-c3ccc(OC)cc3)cc2C(=O)N([C@@H](C)CO)C[C@@H]1C	-2	-21	8	7	-9	-7[16.7 µM]
CCCC#Cc1ccc([C@@H]2[C@@H](CO)N(S(=O)(=O)c3cccc(F)c3)[C@H]2C#N)cc1	-2	51	4	-10	15	6[16.7 µM]
CCOc1ccc(C(=O)N2CCN(c3cccc(Cl)c3)CC2)cc1	-2	9	.	.	-5	7
